According to ChEMBL document CHEMBL4392861, “Synthesis and evaluation of the HIF-1α inhibitory activities of novel ursolic acid tetrazole derivatives” (Bioorg Med Chem Lett, 2019):

How the values were obtained:
Assay type in all cases: cell-based
[1] = target: Hypoxia-inducible factor 1-alpha (Homo sapiens, UniProt Q16665); test: Inhibition of hypoxia-induced HIF1alpha transcriptional activity in human Hep3B cells after 24 hrs in hypoxic condition by HRE-dependent dual luciferase reporter gene assay
Summary of the method: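 Hep3B cells transiently co-transfected with pGL3-HRE-luciferase and pRL-CMV vectors, incubated 24 h, then treated with compounds for 24 h under hypoxia. Luciferase activity measured […]. IC50 given as mean ± SE, n=3.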

Hep 3B2 [2] = test: Cytotoxicity against human Hep3B cells assessed as reduction in cell viability after 24 hrs by MTT assay
Summary of the method: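 Hep3B cells exposed to compounds for 24 h under normoxic conditions; viability read by MTT assay; IC50 from mean ± SE, n=3.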

Hep 3B2 [3] = test: Cytotoxicity against human Hep3B cells assessed as reduction in cell viability up to 30 uM after 24 hrs in presence of 20% O2 by MTT assay; details: hep 3b2, 24 h
Summary of the method: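 Hep3B cells treated with the indicated concentrations (up to 30 µM) for 24 h, then viability determined by MTT assay.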

IC50 [1]	inhibition [1]	Compound	IC50 (Hep 3B2 [2])	Activity (Hep 3B2 [3])
40 µM	–	C[C@H]1[C@H](C)CC[C@]2(C(=O)OCCCn3nnnc3-c3ccccc3)CC[C@]3(C)C(=CC[C@@H]4[C@@]5(C)CC[C@H](O)C(C)(C)[C@@H]5CC[C@]43C)[C@H]12	> 100 µM	–
18.1 µM	–	C[C@H]1[C@H](C)CC[C@]2(C(=O)OCCNc3ccc(-c4nnn[nH]4)cc3)CC[C@]3(C)C(=CC[C@@H]4[C@@]5(C)CCC(=O)C(C)(C)[C@@H]5CC[C@]43C)[C@H]12	> 100 µM	–
18.1 µM	–	C[C@H]1[C@H](C)CC[C@]2(C(=O)OCCn3nnnc3-c3ccccc3)CC[C@]3(C)C(=CC[C@@H]4[C@@]5(C)CC[C@H](O)C(C)(C)[C@@H]5CC[C@]43C)[C@H]12	> 100 µM	–
> 100 µM	–	C[C@H]1[C@H](C)CC[C@]2(C(=O)OCCNc3cccc(-c4nnn[nH]4)c3)CC[C@]3(C)C(=CC[C@@H]4[C@@]5(C)CCC(=O)C(C)(C)[C@@H]5CC[C@]43C)[C@H]12	> 100 µM	–
76.4 µM	–	C[C@H]1[C@H](C)CC[C@]2(C(=O)OCCn3nnnc3-c3ccc(Cl)cc3)CC[C@]3(C)C(=CC[C@@H]4[C@@]5(C)CC[C@H](O)C(C)(C)[C@@H]5CC[C@]43C)[C@H]12	> 100 µM	–
26.2 µM	–	C[C@H]1[C@H](C)CC[C@]2(C(=O)OCCNc3ccc(-c4nnn[nH]4)cc3)CC[C@]3(C)C(=CC[C@@H]4[C@@]5(C)CC[C@H](O)C(C)(C)[C@@H]5CC[C@]43C)[C@H]12	> 100 µM	–
14.2 µM	–	C[C@H]1[C@H](C)CC[C@]2(C(=O)OCCNc3nnn[nH]3)CC[C@]3(C)C(=CC[C@@H]4[C@@]5(C)CCC(=O)C(C)(C)[C@@H]5CC[C@]43C)[C@H]12	> 100 µM	–
> 100 µM	–	C[C@H]1[C@H](C)CC[C@]2(C(=O)OCCCNc3ccc(-c4nnn[nH]4)cc3)CC[C@]3(C)C(=CC[C@@H]4[C@@]5(C)CC[C@H](O)C(C)(C)[C@@H]5CC[C@]43C)[C@H]12	> 100 µM	–
10.3 µM	–	C[C@H]1[C@H](C)CC[C@]2(C(=O)OCCCNc3nnn[nH]3)CC[C@]3(C)C(=CC[C@@H]4[C@@]5(C)CC[C@H](O)C(C)(C)[C@@H]5CC[C@]43C)[C@H]12	> 100 µM	–
> 100 µM	–	C[C@H]1[C@H](C)CC[C@]2(C(=O)OCCCNc3cccc(-c4nnn[nH]4)c3)CC[C@]3(C)C(=CC[C@@H]4[C@@]5(C)CCC(=O)C(C)(C)[C@@H]5CC[C@]43C)[C@H]12	> 100 µM	–
> 100 µM	–	C[C@H]1[C@H](C)CC[C@]2(C(=O)OCCCNc3ccccc3-c3nnn[nH]3)CC[C@]3(C)C(=CC[C@@H]4[C@@]5(C)CCC(=O)C(C)(C)[C@@H]5CC[C@]43C)[C@H]12	> 100 µM	–
4 µM	–	C[C@H]1[C@H](C)CC[C@]2(C(=O)O)CC[C@]3(C)C(=CC[C@@H]4[C@@]5(C)CC(=C\c6ccc(Cl)cc6)/C(=N\NC(=N)N)C(C)(C)[C@@H]5CC[C@]43C)[C@H]12	> 100 µM	–
8.9 µM	–	C[C@H]1[C@H](C)CC[C@]2(C(=O)OCCNc3cccc(-c4nnn[nH]4)c3)CC[C@]3(C)C(=CC[C@@H]4[C@@]5(C)CC[C@H](O)C(C)(C)[C@@H]5CC[C@]43C)[C@H]12	> 100 µM	–
2.2 µM	–	C[C@H]1[C@H](C)CC[C@]2(C(=O)Nc3nnn[nH]3)CC[C@]3(C)C(=CC[C@@H]4[C@@]5(C)CC/C(=N\Nc6ccccc6)C(C)(C)[C@@H]5CC[C@]43C)[C@H]12	11.9 µM	–
> 100 µM	–	COc1ccc(-c2nnnn2CCOC(=O)[C@]23CC[C@@H](C)[C@H](C)[C@H]2C2=CC[C@@H]4[C@@]5(C)CC[C@H](O)C(C)(C)[C@@H]5CC[C@@]4(C)[C@]2(C)CC3)cc1	> 100 µM	–
83 µM	–	C[C@H]1[C@H](C)CC[C@]2(C(=O)OCCCn3nnnc3-c3ccc4c(c3)OCO4)CC[C@]3(C)C(=CC[C@@H]4[C@@]5(C)CC[C@H](O)C(C)(C)[C@@H]5CC[C@]43C)[C@H]12	> 100 µM	–
0.8 µM	–	C[C@H]1[C@H](C)CC[C@]2(C(=O)Nc3nnn[nH]3)CC[C@]3(C)C(=CC[C@@H]4[C@@]5(C)CC[C@H](OC(=O)c6ccccc6)C(C)(C)[C@@H]5CC[C@]43C)[C@H]12	18.5 µM	–

IC50 [1]	inhibition [1]	Compound	IC50 (Hep 3B2 [2])	Activity (Hep 3B2 [3])
> 100 µM	–	C[C@H]1[C@H](C)CC[C@]2(C(=O)OCCCNc3ccccc3-c3nnn[nH]3)CC[C@]3(C)C(=CC[C@@H]4[C@@]5(C)CC[C@H](O)C(C)(C)[C@@H]5CC[C@]43C)[C@H]12	> 100 µM	–
> 100 µM	–	C[C@H]1[C@H](C)CC[C@]2(C(=O)OCCNc3ccccc3-c3nnn[nH]3)CC[C@]3(C)C(=CC[C@@H]4[C@@]5(C)CCC(=O)C(C)(C)[C@@H]5CC[C@]43C)[C@H]12	> 100 µM	–
1.4 µM	–	CCCC(=O)O[C@H]1CC[C@]2(C)[C@H]3CC=C4[C@@H]5[C@@H](C)[C@H](C)CC[C@]5(C(=O)Nc5nnn[nH]5)CC[C@@]4(C)[C@]3(C)CC[C@H]2C1(C)C	4.7 µM	–
7.5 µM	–	C[C@H]1[C@H](C)CC[C@]2(C(=O)OCCCn3nnnc3-c3ccc(Cl)cc3)CC[C@]3(C)C(=CC[C@@H]4[C@@]5(C)CC[C@H](O)C(C)(C)[C@@H]5CC[C@]43C)[C@H]12	> 100 µM	–
4.7 µM	Dose-dependent effect	CC(=O)O[C@H]1CC[C@]2(C)[C@H]3CC=C4[C@@H]5[C@@H](C)[C@H](C)CC[C@]5(C(=O)Nc5nnn[nH]5)CC[C@@]4(C)[C@]3(C)CC[C@H]2C1(C)C	> 100 µM	Non-Toxic
> 100 µM	–	C[C@H]1[C@H](C)CC[C@]2(C(=O)O)CC[C@]3(C)C(=CC[C@@H]4[C@@]5(C)CC[C@H](O)C(C)(C)[C@@H]5CC[C@]43C)[C@H]12 [URSOLIC ACID]	–	–
8.5 µM	–	C[C@H]1[C@H](C)CC[C@]2(C(=O)OCCNc3nnn[nH]3)CC[C@]3(C)C(=CC[C@@H]4[C@@]5(C)CC[C@H](O)C(C)(C)[C@@H]5CC[C@]43C)[C@H]12	> 100 µM	–
13.3 µM	–	C[C@H]1[C@H](C)CC[C@]2(C(=O)Nc3nnn[nH]3)CC[C@]3(C)C(=CC[C@@H]4[C@@]5(C)CC[C@H](O)C(C)(C)[C@@H]5CC[C@]43C)[C@H]12	> 100 µM	–
> 100 µM	–	C[C@H]1[C@H](C)CC[C@]2(C(=O)OCCNc3ccccc3-c3nnn[nH]3)CC[C@]3(C)C(=CC[C@@H]4[C@@]5(C)CC[C@H](O)C(C)(C)[C@@H]5CC[C@]43C)[C@H]12	> 100 µM	–
1.6 µM	–	C[C@H]1[C@H](C)CC[C@]2(C(=O)Nc3nnn[nH]3)CC[C@]3(C)C(=CC[C@@H]4[C@@]5(C)CC[C@H](OC(=O)C(F)(F)F)C(C)(C)[C@@H]5CC[C@]43C)[C@H]12	6.4 µM	–
> 100 µM	–	C[C@H]1[C@H](C)CC[C@]2(C(=O)OCCn3nnnc3-c3ccc4c(c3)OCO4)CC[C@]3(C)C(=CC[C@@H]4[C@@]5(C)CC[C@H](O)C(C)(C)[C@@H]5CC[C@]43C)[C@H]12	> 100 µM	–
27.4 µM	–	COc1ccc(-c2nnnn2CCCOC(=O)[C@]23CC[C@@H](C)[C@H](C)[C@H]2C2=CC[C@@H]4[C@@]5(C)CC[C@H](O)C(C)(C)[C@@H]5CC[C@@]4(C)[C@]2(C)CC3)cc1	> 100 µM	–
16.7 µM	–	C[C@H]1[C@H](C)CC[C@]2(C(=O)OCCCNc3nnn[nH]3)CC[C@]3(C)C(=CC[C@@H]4[C@@]5(C)CCC(=O)C(C)(C)[C@@H]5CC[C@]43C)[C@H]12	> 100 µM	–
13.2 µM	–	C[C@H]1[C@H](C)CC[C@]2(C(=O)OCCCNc3cccc(-c4nnn[nH]4)c3)CC[C@]3(C)C(=CC[C@@H]4[C@@]5(C)CC[C@H](O)C(C)(C)[C@@H]5CC[C@]43C)[C@H]12	> 100 µM	–
36.9 µM	–	C[C@H]1[C@H](C)CC[C@]2(C(=O)OCn3ncn(-c4ccccc4)c3=O)CC[C@]3(C)C(=CC[C@@H]4[C@@]5(C)CC[C@H](O)C(C)(C)[C@@H]5CC[C@]43C)[C@H]12	> 100 µM	–
> 100 µM	–	C[C@H]1[C@H](C)CC[C@]2(C(=O)OCCCNc3ccc(-c4nnn[nH]4)cc3)CC[C@]3(C)C(=CC[C@@H]4[C@@]5(C)CCC(=O)C(C)(C)[C@@H]5CC[C@]43C)[C@H]12	> 100 µM	–
18.1 µM	–	C[C@H]1[C@H](C)CC[C@]2(C(=O)Nc3nnn[nH]3)CC[C@]3(C)C(=CC[C@@H]4[C@@]5(C)CCC(=O)C(C)(C)[C@@H]5CC[C@]43C)[C@H]12	> 100 µM	–
